Screening data: PubChem BioAssay, several laboratories
Rad51 HR inh: blocks human Rad51 in homologous recombination | Q06609 | hRad51 DNA strand exchange, fluorescence dequenching | inhibition, % at 10 µM | actives 0.085% (n = 200,000) | AID 1385;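 active means inhibition above 40% at the single screening dose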
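material = hRad51 filaments on single-stranded DNA | reagent = Donor/quencher-labelled 47-bp dsDNA substrate | compound = 10 µM final, single point | schedule = strand-exchange reaction 15 min at room temperature | measured by = fluorescein emission 520 nm, excitation 485 nm | read-out basis = % inhibition versus plate control and blank means | benchmarks = plate controls and plate blanks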
KCC2 mod: modulates chloride dependent transport by human KCC2. B-score of Tl+ flux slope (higher = more flux/activation; lower = inhibition) at 10 µM. actives 2.2% (n = 190,000). AID 1456. KCC2 cells, thallium flux FluoZin-2 fluorescence. Q9H2X9;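 active means thallium flux slope and its plate-corrected score both differing from the plate sample mean at a set confidence after two filtering rounds, in either direction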;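 further: slope of fluorescence scaled to starting intensity during 10 to 20 s after thallium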
Target sequence (Q9H2X9 whole entry, looked up): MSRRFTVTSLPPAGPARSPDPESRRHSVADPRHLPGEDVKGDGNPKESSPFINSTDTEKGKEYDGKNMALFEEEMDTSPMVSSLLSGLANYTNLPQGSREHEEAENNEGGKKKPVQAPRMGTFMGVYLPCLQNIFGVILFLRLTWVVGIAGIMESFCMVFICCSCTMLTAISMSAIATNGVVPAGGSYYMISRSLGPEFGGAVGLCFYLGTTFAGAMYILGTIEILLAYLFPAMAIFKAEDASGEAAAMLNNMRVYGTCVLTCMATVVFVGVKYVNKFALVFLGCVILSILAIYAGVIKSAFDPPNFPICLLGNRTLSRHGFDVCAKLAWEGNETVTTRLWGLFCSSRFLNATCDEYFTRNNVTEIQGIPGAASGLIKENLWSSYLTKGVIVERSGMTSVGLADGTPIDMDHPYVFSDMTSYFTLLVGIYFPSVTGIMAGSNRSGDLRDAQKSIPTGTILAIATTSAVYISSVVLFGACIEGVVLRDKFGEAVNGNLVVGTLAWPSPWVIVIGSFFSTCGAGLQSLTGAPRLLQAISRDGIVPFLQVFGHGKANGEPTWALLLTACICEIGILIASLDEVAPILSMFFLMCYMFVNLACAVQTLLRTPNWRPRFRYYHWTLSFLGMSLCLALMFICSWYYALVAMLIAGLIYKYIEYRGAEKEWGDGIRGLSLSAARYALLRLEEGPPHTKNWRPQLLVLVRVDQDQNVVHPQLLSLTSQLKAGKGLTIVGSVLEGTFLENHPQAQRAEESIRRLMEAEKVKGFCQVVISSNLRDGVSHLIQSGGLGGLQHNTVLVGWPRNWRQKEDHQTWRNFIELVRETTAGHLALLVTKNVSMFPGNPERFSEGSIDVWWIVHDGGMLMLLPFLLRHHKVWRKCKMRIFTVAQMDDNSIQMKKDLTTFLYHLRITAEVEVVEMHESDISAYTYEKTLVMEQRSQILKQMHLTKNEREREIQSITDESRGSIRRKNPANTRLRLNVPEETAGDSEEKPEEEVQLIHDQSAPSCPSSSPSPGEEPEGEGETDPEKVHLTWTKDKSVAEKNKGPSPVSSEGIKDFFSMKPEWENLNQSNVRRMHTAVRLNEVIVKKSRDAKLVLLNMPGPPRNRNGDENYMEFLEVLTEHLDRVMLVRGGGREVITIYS
ROMK mod: modulators of human ROMK potassium channel. P48048. Tet-inducible ROMK, thallium flux fluorescence; actives lie on both sides. B-score at 10 µM. actives 2% (n = 130,000). AID 1918;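 active means signal ratio slope over the read window, or its plate-corrected B-score, at least 3 SD from the plate mean, either direction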;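 further: B-score of the F/F0 ratio slope over 7 to 12 s after thallium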
PKD1 inh: blocks activity of human protein kinase D1; Q15139; PKD1 kinase fluorescence polarization assay; inhibition, % (no concentration beside the values); actives 0.056% (n = 200,000); AID 797; in the data active means inhibition above about 50%
KCC2 sec1: confirmation of human KCC2 transport modulators; shares compounds with KCC2 mod; HEK293-KCC2, thallium flux, FluoZin2 fluorescence; hits give high values; normalised thallium flux (F/F0 slope) at 10 µM; actives 15% (n = 3,700);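 active means thallium flux slope above the same plate's solvent-only control mean plus 3 SD; inconclusive means the two replicate wells disagree; inactive means no significant difference from solvent-only control wells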
KCC2 bumet counter: thallium flux despite bumetanide block in KCC2 cells, secondary assay 3. shares compounds with KCC2 mod. HEK293-KCC2 + bumetanide/ouabain, thallium flux FluoZin2; hits give high values. normalized thallium flux at 10 µM. actives 49% (n = 3,700). AID 1714;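 active means thallium entry rate above the same plate's blocked-transporter control wells by more than 3 SD; inconclusive means the two repeat wells disagree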;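 further: raw slope of fluorescence over initial fluorescence between 10 and 20 s after thallium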
KCC2 secondary2: confirmation of human KCC2 transport modulators | shares compounds with KCC2 mod | HEK293-KCC2, thallium flux FluoZin2 fluorescence; actives lie on both sides; F/F0 rise rate, 10–20 s post-thallium | actives 23% (n = 3,700) | normalized thallium flux at 10 µM;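 active means thallium flux slope more than 3 SD above or below the plate's solvent-only control mean, mostly below; inconclusive means the two repeat wells disagreed; inactive means no significant shift from solvent-only controls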
HEK293 Tl flux: acts in parental HEK cells, KCC2 counter-screen | shares compounds with KCC2 mod | HEK293 parental cells, thallium flux FluoZin2, ouabain; baseline-ratio fluorescence slope, 10–20 s after thallium | thallium flux rate (normalised fluorescence) at 10 µM | actives 46% (n = 3,700);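 active means thallium flux rate significantly above the same plate's solvent-only control wells, beyond their mean plus 3 SD; inconclusive means the two replicate wells gave conflicting results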
KCC2 ouabain: confirmation of human KCC2 modulators with ouabain; shares compounds with KCC2 mod; HEK293-KCC2, thallium flux FluoZin2 fluorescence; bidirectional: low = inhibitor, high = activator; raw Tl+ flux slope (below DMSO = inhibition, above = activation) at 10 µM; actives 48% (n = 3,700); AID 1717;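 active means thallium flux slope beyond 3 SD from same-plate DMSO control mean in most replicates, usually higher, sometimes lower; inconclusive means repeat tests gave conflicting results; inactive means no significant difference from controls in most replicates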;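 further: slope of initial-normalized fluorescence between seconds 10 and 20 after thallium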
HEK counter2: parental HEK flux effect, counter-screen 2; HEK293 parental, thallium flux FluoZin-2 fluorescence slope; AID 1718; actives 33% (n = 3,700); shares compounds with KCC2 mod; thallium flux slope at 10 µM;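 active means thallium flux slope above the same plate's solvent-control mean plus 3 SD in both duplicate wells; inconclusive means duplicate wells that disagreed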;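 further: run without ouabain in cells lacking the KCC2 cotransporter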
Numbers stand for hits; - = inactive; ? = inconclusive; . = not tested or not shown. Sampled rows, rich in hits. Any-hit rate of the full collection: about 3%.

SMILES	Rad51 HR inh	KCC2 mod	ROMK mod	PKD1 inh	KCC2 sec1	KCC2 bumet counter	KCC2 secondary2	HEK293 Tl flux	KCC2 ouabain	HEK counter2
Cc1cc(C(=O)CSc2nc(N)cc(=O)[nH]2)c(C)n1CCc1ccc(F)cc1	-	-4.2	.	-	-	-	-	-	-	-
O=C(Cc1ccc(-n2cccc2)cc1)NC1CCCCCC1	-	-4.16	.	-	-	-	?	-	-	-
OC(COCCOc1ccc(Br)cc1)CN1CCN(Cc2ccccc2)CC1 (stereo not drawn)	.	-	-	-	.	.	.	.	.	.
CCOC(=O)C1(C)NC(c2ccco2)C2C(=O)N(CC)C(=O)C21 (stereo not drawn)	-	-	-	-	.	.	.	.	.	.
Cn1c(CNC(=O)c2ccco2)nnc1SCC(=O)Nc1c(F)cc(F)cc1Br	-	-	-	-	.	.	.	.	.	.
CCN(CC)Cc1c(O)ccc2occ(C(=O)c3ccc(OC)cc3)c12	-	-	-	-	.	.	.	.	.	.
Cc1cc(C)cc(N(CCC(=O)Nc2nnc(C)s2)S(=O)(=O)c2ccc(Cl)cc2)c1	.	-	.	-	.	.	.	.	.	.
COc1ccc(C)cc1N(CC(=O)N1CCc2ccccc2C1)S(C)(=O)=O	-	-	-	-	.	.	.	.	.	.
Cc1ccc(NC(=O)CSc2ncc3ccccn23)cc1C	-	-	-	-	.	.	.	.	.	.
C(#CCN1CCOCC1)COC(c1ccccc1)c1ccccc1	-	-	.	-	.	.	.	.	.	.
Cc1ccc(S(=O)(=O)NN/C(=N/S(=O)(=O)c2ccccc2)c2ccccc2)cc1	-	-	-	-	.	.	.	.	.	.
CCc1ccc(C(=O)COC(=O)c2cc([N+](=O)[O-])ccc2NCCO)cc1	-	-4.34	.	-	-	-	0.0226	-	0.0148	-
CCOC(=O)N1CCN(C(=O)c2ccc3c(=O)n(Cc4ccccc4)c(=S)[nH]c3c2)CC1	-	4.61	-	-	-	0.0258	-	0.012	0.028	0.0112
CCCn1c(SCN2C(=O)c3ccccc3C2=O)nc2cc(Cl)ccc2c1=O	.	106	-	-	0.0379	0.171	0.0534	0.0915	0.0838	0.0462
CN(C)S(=O)(=O)c1cccc(NC(=S)NC2CCCCC2)c1	-	-	-	-	.	.	.	.	.	.
O=C(NC(=S)NNC(=O)c1cc2ccccc2cc1O)c1ccco1	.	48	-	-	0.021	0.073	-	0.05	0.058	0.014
O=C(CSc1nnc(COc2ccccc2Cl)o1)NC(=O)NCc1ccco1	.	-	.	.	.	.	.	.	.	.
CCOc1ccc(NC(=O)CSc2nnc(CCNC(=O)c3ccc(OC)cc3)n2CC)cc1	.	.	-	-	-	?	-	-	-	?
CCC(C)N(C(=O)COc1ccc(NC(C)=O)cc1)C1CCS(=O)(=O)C1 (stereo not drawn)	-	-	-	-	.	.	.	.	.	.
CCOC(=O)c1c(C)nc(C)c2c(=O)oc3ccccc3c12	.	-	-	-	.	.	.	.	.	.
O=C(CNc1ccccc1OC(F)F)N1CCc2ccccc21	-	-	-	-	.	.	.	.	.	.
Cn1c(=O)c2c(ncn2CC(=O)N/N=C/c2ccc(Br)s2)n(C)c1=O	-	-	.	-	.	.	.	.	.	.
CCSC1=N/C(=C/c2ccsc2)C(=O)N1c1ccccc1	-	-4.7	-	-	-	-	-	-	-	-
CC1(C)NC(=O)N(CC(=O)OCC(=O)Nc2cc(S(=O)(=O)N3CCCCCC3)ccc2Cl)C1=O	-	-	-	-	.	.	.	.	.	.
Cc1cc(C)cc(N(C(C)C(=O)NCCC2=CCCCC2)S(C)(=O)=O)c1 (stereo not drawn)	-	-	-	-	.	.	.	.	.	.
SMILES	Rad51 HR inh	KCC2 mod	ROMK mod	PKD1 inh	KCC2 sec1	KCC2 bumet counter	KCC2 secondary2	HEK293 Tl flux	KCC2 ouabain	HEK counter2
COCCCn1c(=S)[nH]c2sc3c(c2c1=O)CCCS3	-	53	-	-	0.033	0.093	0.049	0.068	0.077	0.029
CSC(=NCc1ccc(F)cc1)NS(=O)(=O)c1cccs1	-	-3.77	-	-	-	?	0.0252	-	0.0151	-
S=C(NCCN1CCOCC1)Nc1ccccc1Cl	-	-	.	-	.	.	.	.	.	.
O=C(CSc1nnc(-c2ccc(O)cc2)n1Cc1ccco1)N1CCc2ccccc2C1	-	-3.7	.	-	-	-	0.0231	-	0.0133	-
CCOC(=O)c1sc(NC(=O)C(C)Sc2nnc(N)s2)nc1C (stereo not drawn)	-	-	-	-	.	.	.	.	.	.
C=CCn1c(SCc2ccc(C(=O)O)cc2)nc2sc(C)c(C)c2c1=O	.	46	.	.	0.021	0.053	?	0.035	0.05	0.014
COC(=O)c1[nH]c2ccc(C)cc2c1NS(=O)(=O)c1ccc(F)c(C)c1	.	-2.93	.	-	-	?	-	-	-	-
S=c1nc(Cc2ccc(Cl)cc2)[nH]c2ccccc12	-	66.6	-	-	0.0529	0.153	0.0437	0.0985	0.0848	0.0435
CCn1c(CCNC(=O)c2cccs2)nnc1SCC(=O)Nc1nc(-c2ccccc2)cs1	-	-3.22	.	-	-	-	?	-	0.0137	-
COc1cccc(NC(=O)COC(=O)COc2ccccc2[N+](=O)[O-])c1	-	-	-	-	.	.	.	.	.	.
O=C(NCc1ccccc1)C(=O)Nc1nc(-c2ccccc2)cs1	.	27.4	.	.	0.0208	0.0371	-	0.0532	0.0392	0.0161
CCc1cc(C(=O)N2CCCC(CCC(=O)NCc3cccc(OC)c3)C2)no1 (stereo not drawn)	-	-	-	-	.	.	.	.	.	.
Cc1cc(Cl)ccc1OCCCC(=O)OCC(N)=O	-	-	-	-	.	.	.	.	.	.
O=C(CCc1ccc(S(=O)(=O)NCc2ccccc2)cc1)NCC1CCCO1 (stereo not drawn)	-	-	-	-	.	.	.	.	.	.
O=C(CSc1cccc[n+]1[O-])NN(c1ccccc1)c1ccccc1	-	-	.	.	.	.	.	.	.	.
COc1ccc(/C=C/C(=O)NC(=S)N2CCN(c3ccccn3)CC2)cc1	-	5.9	.	.	-	0.0238	-	0.0126	?	0.0149
S=c1[nH]nc(-c2ccco2)n1/N=C/c1ccc(Cl)c(Cl)c1	-	-	.	-	.	.	.	.	.	.
O=C(CCS(=O)(=O)Cc1ccccc1)Nc1nc2c(s1)CCCC2	-	.	-	-	-	-	0.0224	-	?	-
c1ccc(-c2cn(-c3ccccc3)c3[n+]2CCS3)cc1	-	-	-	-	.	.	.	.	.	.
COc1ccc(C2C(C(=O)c3cccs3)=C(O)C(=O)N2c2cccc(C)n2)cc1 (stereo not drawn)	-	-	.	.	.	.	.	.	.	.
COc1ccccc1N1CCN(C(=S)NC(=O)/C=C/c2ccc(F)cc2)CC1	.	27	.	.	-	0.039	-	0.015	0.031	0.018
